From ChEMBL document CHEMBL4715796, “Discovery of Chromane Containing Hepatitis C Virus (HCV) NS5A Inhibitors with Improved Potency against Resistance-Associated Variants” (J Med Chem, 2016)
Numbering of substitutions follows the chain as printed.

Experiments:
[1] = Cytotoxicity against human HuH7 cells assessed as reduction in cell viability measured after 72 hrs by Hoechst/Alexa fluor 488 staining based Edu plus cell counting analysis; set-up: species or system Huh-7
Method in brief: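 Huh7 cells were seeded at 1,200 per well and treated with a 20-point twofold compound dilution series for 72 h, with EdU added for the last 18-20 h. Cells were then fixed and permeabilized, nuclei stained with Hoechst, and EdU labelled with Alexa Fluor 488 by click reaction. Plates were scanned with 405 nm (420-500 nm) and 488 nm (500-530 nm) detection, giving CC50.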

[2] = Selectivity ratio of EC90 for inhibition of NS5A in Hepatitis C virus subtype 3a infected in human HuH7 cells assessed as reduction in viral to EC90 for inhibition of NS5A in Hepatitis C virus subtype 1a; format: cell-based
[3] = Selectivity ratio of EC90 for inhibition of NS5A in Hepatitis C virus subtype 2b infected in human HuH7 cells assessed as reduction in viral to EC90 for inhibition of NS5A in Hepatitis C virus subtype 1a; format: cell-based
[4] = Selectivity ratio of EC90 for inhibition of NS5A in Hepatitis C virus subtype 1b infected in human HuH7 cells assessed as reduction in viral to EC90 for inhibition of NS5A in Hepatitis C virus subtype 1a; format: cell-based
Method in brief: (§1)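 Fold shift calculated against the GT1a EC90, using EC90 values from the luciferase replicon assay in Huh7-derived cells.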

[5] = system: Nonstructural protein 5A (Hepatitis C virus), Q5L478 [UNDEFINED MUTATION]; test: Inhibition of NS5A L31V mutant in Hepatitis C virus subtype 1b
Method in brief: (§2)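 NS5A resistance variants engineered into GT1a-H77 or GT1b-Con1 replicons. Each variant replicon is transfected transiently by electroporation into a Huh7-derived cell line. Percent inhibition is taken from the drop in luciferase signal at each compound concentration, and EC90 is calculated from these. Values are means of at least two experiments.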

[6] = system: T1, Nonstructural protein 5A (Hepatitis C virus), Q5L478 [Y93N]; test: Inhibition of NS5A Y93N mutant in Hepatitis C virus subtype 1a; method in brief: as §2
T1 sequence (whole entry): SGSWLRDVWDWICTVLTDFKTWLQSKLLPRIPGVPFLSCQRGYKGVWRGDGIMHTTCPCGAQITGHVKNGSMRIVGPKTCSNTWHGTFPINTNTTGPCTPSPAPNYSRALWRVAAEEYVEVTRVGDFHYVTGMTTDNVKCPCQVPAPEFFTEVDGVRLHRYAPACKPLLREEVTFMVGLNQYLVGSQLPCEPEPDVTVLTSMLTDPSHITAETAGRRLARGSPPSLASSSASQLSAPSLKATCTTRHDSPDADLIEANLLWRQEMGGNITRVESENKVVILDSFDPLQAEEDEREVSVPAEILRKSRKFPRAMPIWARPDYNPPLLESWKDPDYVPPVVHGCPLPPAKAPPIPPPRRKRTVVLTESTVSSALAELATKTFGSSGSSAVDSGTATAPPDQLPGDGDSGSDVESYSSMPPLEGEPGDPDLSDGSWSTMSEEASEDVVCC

[7] = system: T2, Nonstructural protein 5A (Hepatitis C virus), Q5L478 [Y93H]; test: Inhibition of NS5A Y93H mutant in Hepatitis C virus subtype 1b; method in brief: as §2
T2 sequence (whole entry): T1 sequence (whole entry) with N93H

[8] = system: Nonstructural protein 5A (Hepatitis C virus), Q5L478 [UNDEFINED MUTATION]; test: Inhibition of NS5A Q30R mutant in Hepatitis C virus subtype 1a; method in brief: as §2
[9] = system: Hepatitis C virus subtype 1a; test: Inhibition of NS5A Q30D mutant in Hepatitis C virus subtype 1a; method in brief: as §2
[10] = system: Nonstructural protein 5A (Hepatitis C virus), Q5L478 [UNDEFINED MUTATION]; test: Inhibition of NS5A L31V mutant in Hepatitis C virus subtype 1a infected in human HuH7 cells assessed as reduction in viral replication by luciferase reporter gene assay; format: cell-based; details: Huh-7; method in brief: as §2
Huh-7 [11] = test: Inhibition of NS5A in Hepatitis C virus subtype 4a infected in human HuH7 cells assessed as reduction in viral replication by luciferase reporter gene assay; format: cell-based
Method in brief: (§3)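 Transient replicon assay with GT1a-H77, GT1b-Con1 or chimeric replicons, electroporated into a Huh7-derived cell line. Percent inhibition of replication, read as a drop in luciferase signal, was calculated at each concentration to give EC90. Values are means of at least two experiments.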

Huh-7 [12] = test: Inhibition of NS5A in Hepatitis C virus subtype 3a infected in human HuH7 cells assessed as reduction in viral replication by luciferase reporter gene assay; format: cell-based; method in brief: as §3
Huh-7 [13] = test: Inhibition of NS5A in Hepatitis C virus subtype 2b infected in human HuH7 cells assessed as reduction in viral replication by luciferase reporter gene assay; format: cell-based; method in brief: as §3
Huh-7 [14] = test: Inhibition of NS5A in Hepatitis C virus subtype 1b infected in human HuH7 cells assessed as reduction in viral replication by luciferase reporter gene assay; format: cell-based; method in brief: as §3
Huh-7 [15] = test: Inhibition of NS5A in Hepatitis C virus subtype 1a infected in human HuH7 cells assessed as reduction in viral replication by luciferase reporter gene assay; format: cell-based; method in brief: as §3
[16] = Selectivity ratio of EC90 for inhibition of NS5A L31V mutant in Hepatitis C virus subtype 1b to EC90 for Selectivity ratio of EC90 for inhibition of NS5A in Hepatitis C virus subtype 1a
Method in brief: (§4)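 Fold shift is calculated against the GT1a EC90. The variant EC90 comes from a transient replicon assay: the NS5A variant is introduced into a GT1a-H77 or GT1b-Con1 replicon and electroporated into Huh7-derived cells. The read-out is reduced luciferase signal. EC90s are means of at least two experiments.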

[17] = Selectivity ratio of EC90 for inhibition of NS5A Y93H mutant in Hepatitis C virus subtype 1b to EC90 for Selectivity ratio of EC90 for inhibition of NS5A in Hepatitis C virus subtype 1a; method in brief: as §4
[18] = system: Hepatitis C virus subtype 1a; test: Selectivity ratio of EC90 for inhibition of NS5A Y93N mutant in Hepatitis C virus subtype 1a to EC90 for Selectivity ratio of EC90 for inhibition of NS5A in Hepatitis C virus subtype 1a; method in brief: as §4
[19] = system: Hepatitis C virus subtype 1a; test: Selectivity ratio of EC90 for inhibition of NS5A R155K V36 mutant in Hepatitis C virus subtype 1a to EC90 for Selectivity ratio of EC90 for inhibition of NS5A in Hepatitis C virus subtype 1a
[20] = system: Hepatitis C virus subtype 1a; test: Selectivity ratio of EC90 for inhibition of NS5A R155K mutant in Hepatitis C virus subtype 1a to EC90 for Selectivity ratio of EC90 for inhibition of NS5A in Hepatitis C virus subtype 1a
[21] = system: Hepatitis C virus subtype 1a; test: Selectivity ratio of EC90 for inhibition of NS5A Q30D mutant in Hepatitis C virus subtype 1a to EC90 for Selectivity ratio of EC90 for inhibition of NS5A in Hepatitis C virus subtype 1a; method in brief: as §4
[22] = system: Hepatitis C virus subtype 1a; test: Selectivity ratio of EC90 for inhibition of NS5A Q30R mutant in Hepatitis C virus subtype 1a to EC90 for Selectivity ratio of EC90 for inhibition of NS5A in Hepatitis C virus subtype 1a; method in brief: as §4
[23] = Selectivity ratio of EC90 for inhibition of NS5A L31V mutant in Hepatitis C virus subtype 1a infected in human HuH7 cells assessed as reduction in viral to EC90 for inhibition of NS5A in Hepatitis C virus subtype 1a; format: cell-based; method in brief: as §4
[24] = Selectivity ratio of EC90 for inhibition of NS5A Y93H mutant in Hepatitis C virus subtype 1a infected in human HuH7 cells assessed as reduction in viral to EC90 for inhibition of NS5A in Hepatitis C virus subtype 1a; format: cell-based; method in brief: as §4
[25] = Selectivity ratio of EC90 for inhibition of NS5A in Hepatitis C virus subtype 4a infected in human HuH7 cells assessed as reduction in viral to EC90 for inhibition of NS5A in Hepatitis C virus subtype 1a; format: cell-based; method in brief: as §1
[26] = system: Hepatitis C virus subtype 1b; test: Inhibition of NS3 D168Y mutant in Hepatitis C virus subtype 1b
[27] = system: Hepatitis C virus subtype 1a; test: Inhibition of NS3 R155K mutant in Hepatitis C virus subtype 1a
[28] = system: Hepatitis C virus subtype 1a; test: Inhibition of NS3 R155K/V36M mutant in Hepatitis C virus subtype 1a
[29] = Selectivity ratio of EC90 for inhibition of NS3 D168Y mutant in Hepatitis C virus subtype 1b to EC90 for Selectivity ratio of EC90 for inhibition of NS5A in Hepatitis C virus subtype 1a

## COC(=O)N[C@H](C(=O)N1CCC[C@H]1c1ncc(-c2cc(F)c3c(c2)OC(c2ccc4c(c2)OCCC4)n2c-3cc3cc(-c4cnc([C@@H]5CCCN5C(=O)[C@@H](NC(=O)OC)C(C)C)[nH]4)ccc32)[nH]1)C(C)C (some centres undefined) [listing 1 of 2 here]
[1]
  CC50 at 72 h: > 50000 nM

## COC(=O)N[C@H](C(=O)N1CCC[C@H]1c1ncc(-c2cc(F)c3c(c2)OC(c2ccc4c(c2)OCCC4)n2c-3cc3cc(-c4cnc([C@@H]5CCCN5C(=O)[C@@H](NC(=O)OC)C(C)C)[nH]4)ccc32)[nH]1)C(C)C (some centres undefined) [listing 2 of 2 here]
[2]
  Selectivity ratio: 3
[3]
  Selectivity ratio: 100
[4]
  Selectivity ratio: 1
[5]
  EC90: 0.005 nM
[6]
  EC90: 0.2 nM
[7]
  EC90: 0.07 nM
[8]
  EC90: 0.02 nM
[9]
  EC90: 0.9 nM
[10]
  EC90: 0.02 nM
Huh-7 [11]
  EC90: 0.002 nM
Huh-7 [12]
  EC90: 0.01 nM
Huh-7 [13]
  EC90: 0.3 nM
Huh-7 [14]
  EC90: 0.003 nM
Huh-7 [15]
  EC90: 0.003 nM
[16]
  Selectivity ratio: 2
[17]
  Selectivity ratio: 23
[18]
  Selectivity ratio: 67
[19]
  Selectivity ratio: 1
[20]
  Selectivity ratio: 1
[21]
  Selectivity ratio: 300
[22]
  Selectivity ratio: 7
[23]
  Selectivity ratio: 7
[24]
  Selectivity ratio: 167
[25]
  Selectivity ratio: 1
[26]
  EC90: 0.002 nM
[27]
  EC90: 0.0001 nM
[28]
  EC90: 0.001 nM
[29]
  Selectivity ratio: 1
